According to ChEMBL document CHEMBL1149258, “Synthesis and structure-activity relationships of novel histamine H1 antagonists: indolylpiperidinyl benzoic acid derivatives” (J Med Chem, 2004):

Key:
Rattus norvegicus [1] = assay: Inhibition of increase in histamine-induced cutaneous vascular permeability in orally dosed Wistar rat model after 4 hrs; type: functional; details: po
How it was run: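 Fasted male rats (150-175 g; n=5 per condition) dosed orally in 0.5% methylcellulose/0.1% Tween 80. At 4 h, under light ether, received four intradermal injections of 5 µg histamine, then 0.5% Evans Blue iv. Killed 1 h later. Papule area from maximum and minimum diameters (ellipse); inhibition of papule area; ED50 (mg/kg, po).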

Histamine H1 receptor = Histamine H1 receptor (Cavia porcellus, UniProt P31389); assay: Displacement of [3H]mepyramine from histamine H1 receptor in guinea pig cerebellum membranes; type: cell membranes, Membrane
How it was run: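 Guinea pig cerebellum membranes (160 µg/mL) incubated with 0.7 nM [3H]-mepyramine at 30 °C for 30 min, 0.5 mL final volume, ended by filtration. Nonspecific binding with 10 µM promethazine. At least six concentrations in duplicate; IC50 by nonlinear regression. Compound stocks 10^-2 M in DMSO, diluted in 50% DMSO.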

[2] = biological target: T1, Adrenergic receptor alpha-1 (Rattus norvegicus, UniProt P15823+P23944+P43140); assay: Displacement of [3H]prazosin from adrenergic alpha-1 receptor in rat brain membranes; type: cell membranes
T1 sequence (P15823 whole entry): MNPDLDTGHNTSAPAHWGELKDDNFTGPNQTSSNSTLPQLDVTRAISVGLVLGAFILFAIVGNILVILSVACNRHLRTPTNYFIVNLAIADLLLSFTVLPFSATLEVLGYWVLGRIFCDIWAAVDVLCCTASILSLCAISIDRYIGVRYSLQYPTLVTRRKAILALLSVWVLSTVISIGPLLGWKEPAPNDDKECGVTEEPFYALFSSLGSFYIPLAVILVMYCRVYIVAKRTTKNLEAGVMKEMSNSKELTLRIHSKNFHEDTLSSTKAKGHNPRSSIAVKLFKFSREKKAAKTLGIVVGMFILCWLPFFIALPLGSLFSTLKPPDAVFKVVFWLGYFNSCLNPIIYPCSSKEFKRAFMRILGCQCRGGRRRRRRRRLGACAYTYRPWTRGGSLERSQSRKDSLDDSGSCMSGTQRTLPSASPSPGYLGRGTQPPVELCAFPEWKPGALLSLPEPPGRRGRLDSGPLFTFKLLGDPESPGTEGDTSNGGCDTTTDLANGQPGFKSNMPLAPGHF
T1 sequence (P23944 whole entry): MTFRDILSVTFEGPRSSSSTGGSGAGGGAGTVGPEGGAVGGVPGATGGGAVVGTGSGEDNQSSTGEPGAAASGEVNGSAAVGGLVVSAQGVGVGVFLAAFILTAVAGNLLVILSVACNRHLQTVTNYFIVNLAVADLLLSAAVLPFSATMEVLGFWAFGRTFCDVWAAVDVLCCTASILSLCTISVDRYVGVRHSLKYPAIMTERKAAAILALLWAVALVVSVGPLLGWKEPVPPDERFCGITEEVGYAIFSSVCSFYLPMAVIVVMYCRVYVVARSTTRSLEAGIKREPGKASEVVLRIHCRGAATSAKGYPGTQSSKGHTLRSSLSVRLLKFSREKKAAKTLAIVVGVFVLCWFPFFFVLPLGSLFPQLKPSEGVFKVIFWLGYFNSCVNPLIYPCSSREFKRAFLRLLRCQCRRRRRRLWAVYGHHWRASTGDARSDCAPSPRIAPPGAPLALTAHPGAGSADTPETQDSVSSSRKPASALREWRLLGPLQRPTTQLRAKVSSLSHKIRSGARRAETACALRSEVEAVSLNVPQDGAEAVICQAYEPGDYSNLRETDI
T1 sequence (P43140 whole entry): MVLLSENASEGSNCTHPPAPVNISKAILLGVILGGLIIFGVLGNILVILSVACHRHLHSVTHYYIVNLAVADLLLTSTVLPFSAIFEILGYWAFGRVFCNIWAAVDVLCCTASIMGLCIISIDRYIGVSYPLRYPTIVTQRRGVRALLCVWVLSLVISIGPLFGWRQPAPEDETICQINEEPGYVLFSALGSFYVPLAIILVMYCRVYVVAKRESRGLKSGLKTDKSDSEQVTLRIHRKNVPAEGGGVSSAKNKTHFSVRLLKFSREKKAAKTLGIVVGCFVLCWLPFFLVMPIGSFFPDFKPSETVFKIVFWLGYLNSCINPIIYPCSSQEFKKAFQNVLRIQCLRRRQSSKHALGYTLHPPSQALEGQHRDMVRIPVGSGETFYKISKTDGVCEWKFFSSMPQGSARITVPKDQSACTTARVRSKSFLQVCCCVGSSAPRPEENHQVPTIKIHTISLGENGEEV
How it was run: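 Rat brain membranes (340 µg protein/mL) with 0.25 nM [3H]-prazosin in 50 mM Tris-HCl pH 7.7, room temperature, 60 min, filtration. Nonspecific binding with 100 µM prazosin. Several concentrations run in duplicate; IC50 by nonlinear regression.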

Rattus norvegicus [3] = assay: Inhibition of increase in histamine-induced cutaneous vascular permeability in orally dosed Wistar rat model after 8 hrs; type: functional; details: po
How it was run: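 Male Wistar rats (150-175 g), fasted, dosed orally in 0.5% methylcellulose/0.1% Tween 80 (10 mL/kg), n=5. At 1 or 8 h after dosing, four intradermal injections of 5 µg histamine were given, plus iv 0.5% Evans Blue. Papule area (ellipse) measured 1 h later. ED50 in mg/kg po.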

[4] = biological target: Histamine H1 receptor (Mus musculus) (UniProt P70174); assay: Ex vivo displacement of [3H]mepyramine from brain histamine H1 receptor in orally dosed Swiss Albino mouse; type: functional, organism-based
How it was run: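 Overnight-fasted male mice (20-25 g) dosed orally at several doses (0.5% methylcellulose/0.1% Tween 80, 10 mL/kg), killed 90 min later. Whole brain homogenised in ice-cold 0.05 M Na+/K+ phosphate pH 7.4; aliquots incubated in triplicate with 2 nM final [3H]-mepyramine, 40 min at 30 °C, then filtered. Nonspecific binding from 30 mg/kg po D-chlorpheniramine; total binding from vehicle. Three animals per dose; ED50 reported.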

Histamine H1 receptor (Mus musculus), sequence (P70174 whole entry): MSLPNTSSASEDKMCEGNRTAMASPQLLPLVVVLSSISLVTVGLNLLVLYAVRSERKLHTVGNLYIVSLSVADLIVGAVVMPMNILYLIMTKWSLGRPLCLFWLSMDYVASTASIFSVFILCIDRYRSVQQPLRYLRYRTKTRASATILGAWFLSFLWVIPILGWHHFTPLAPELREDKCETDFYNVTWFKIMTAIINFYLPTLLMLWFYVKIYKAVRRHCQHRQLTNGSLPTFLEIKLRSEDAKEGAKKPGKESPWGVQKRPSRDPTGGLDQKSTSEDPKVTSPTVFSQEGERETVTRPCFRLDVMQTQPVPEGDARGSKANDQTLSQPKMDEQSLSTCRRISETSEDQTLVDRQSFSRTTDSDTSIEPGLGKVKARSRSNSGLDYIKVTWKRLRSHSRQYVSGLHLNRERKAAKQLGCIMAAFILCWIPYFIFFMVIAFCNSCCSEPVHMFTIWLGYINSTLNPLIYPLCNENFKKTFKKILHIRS
Histamine H1 receptor, sequence (P31389 whole entry): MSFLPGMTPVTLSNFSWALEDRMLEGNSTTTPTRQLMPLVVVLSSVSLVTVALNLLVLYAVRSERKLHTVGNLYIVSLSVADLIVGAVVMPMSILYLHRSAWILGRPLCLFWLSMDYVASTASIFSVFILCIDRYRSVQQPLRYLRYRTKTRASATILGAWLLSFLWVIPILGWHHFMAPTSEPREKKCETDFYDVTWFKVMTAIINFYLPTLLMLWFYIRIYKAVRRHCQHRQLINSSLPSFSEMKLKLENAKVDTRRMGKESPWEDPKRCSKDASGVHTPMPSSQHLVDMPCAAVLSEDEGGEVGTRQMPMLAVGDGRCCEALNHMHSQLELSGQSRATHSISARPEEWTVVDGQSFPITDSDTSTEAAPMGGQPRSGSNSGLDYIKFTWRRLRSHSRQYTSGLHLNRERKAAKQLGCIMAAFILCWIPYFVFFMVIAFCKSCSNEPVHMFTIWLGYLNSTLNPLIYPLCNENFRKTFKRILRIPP

Compound | ED50 (Rattus norvegicus [1]) | IC50 (Histamine H1 receptor) | IC50 [2] | ED50 (Rattus norvegicus [3]) | ED50 [4]
O=C(O)c1ccccc1OCCN1CCC(c2cn(Cc3ccc(Cl)s3)c3ccccc23)CC1 | 3 mg/kg |  |  |  | 
CCOCCn1cc(C2CCN(Cc3cccc(OCC(=O)O)c3)CC2)c2ccccc21 | 3 mg/kg | 0.13 µM (antagonist) | > 10 µM |  | 
CCOCCn1cc(C2CCN(CCOc3ccccc3C(=O)O)CC2)c2cccc(Br)c21 | > 3 mg/kg | 0.08 µM (antagonist) | 10 µM |  | 
O=C(O)c1ccccc1OCCN1CCC(c2cn(CC3CC3)c3ccccc23)CC1 | 0.6 mg/kg |  | > 10 µM | 1.3 mg/kg (antagonist) | > 100 mg/kg
CCOCCn1cc(C2CCN(Cc3ccc(OC)c(C(=O)O)c3)CC2)c2ccccc21 | 0.02 mg/kg |  |  |  | 
O=C(O)c1ccccc1OCCN1CCC(c2cn(CC3CC3)c3cc(F)ccc23)CC1 | 0.11 mg/kg |  | > 10 µM | 0.5 mg/kg (antagonist) | 
CCOCCn1cc(C2CCN(CCOc3c(Br)cc(Br)cc3C(=O)O)CC2)c2ccccc21 |  | 0.225 µM (antagonist) | 6.9 µM |  | 
CCOCCn1cc(C2CCN(CCOc3ccccc3C(=O)O)CC2)c2ccc(C(F)(F)F)cc21 |  | > 0.5 µM | 6.9 µM |  | 
CCOCCn1cc(C2CCN(CCOc3cc(OC)ccc3C(=O)O)CC2)c2ccccc21 | 0.17 mg/kg | 0.034 µM (antagonist) |  |  | 
CCOCCn1cc(C2CCN(Cc3cccc(C(=O)O)c3)CC2)c2cc(OC)ccc21 | > 3 mg/kg | 0.5 µM (antagonist) | > 10 µM |  | 
CCOCCn1cc(C2CCN(Cc3ccc(F)c(C(=O)O)c3)CC2)c2ccccc21 |  | 0.3 µM (antagonist) | > 10 µM | 0.01 mg/kg (antagonist) | 0.5 mg/kg
CCOCCn1cc(C2CCN(CCOc3ccsc3C(=O)O)CC2)c2ccccc21 |  | 0.1 µM (antagonist) | < 10 µM |  | 
CCOCCn1cc(C2CCN(CCOc3ccccc3C(=O)O)CC2)c2cc(Br)ccc21 |  | 0.15 µM (antagonist) | 3.6 µM |  | 
O=C(O)c1cccc(CN2CCC(c3cn(Cc4ccco4)c4ccccc34)CC2)c1 | 1 mg/kg | 0.087 µM (antagonist) | > 10 µM |  | 
CCOCCn1cc(C2CCN(Cc3ccc(OCC(=O)O)cc3)CC2)c2ccccc21 | > 3 mg/kg | 0.322 µM (antagonist) | > 10 µM |  | 
COCCn1cc(C2CCN(Cc3cccc(C(=O)O)c3)CC2)c2ccc(F)cc21 | 1 mg/kg | 0.15 µM (antagonist) | > 10 µM |  | 
O=C(O)c1ccccc1OCCN1CCC(c2cn(CCc3ccccn3)c3ccccc23)CC1 |  | 0.57 µM (antagonist) | > 10 µM |  | 
O=C(O)c1ccccc1OCCN1CCC(c2cn(CCC3COCCO3)c3ccccc23)CC1 (configuration not stated) | 3 mg/kg | 0.39 µM (antagonist) | 6.2 µM |  | 
CCOCCn1cc(C2CCN(CCOc3ccccc3C(=O)O)CC2)c2cccc(C)c21 |  | 0.5 µM (antagonist) | 7.6 µM |  | 
COc1ccc(CN2CCC(c3cn(Cc4ccoc4)c4cc(F)ccc34)CC2)cc1C(=O)O | 0.02 mg/kg |  | > 10 µM | 0.037 mg/kg (antagonist) | 7 mg/kg
CCOCCn1cc(C2CCN(Cc3ccccc3C(=O)O)CC2)c2ccccc21 | 3 mg/kg | 0.33 µM (antagonist) | > 10 µM |  | 

Compound | ED50 (Rattus norvegicus [1]) | IC50 (Histamine H1 receptor) | IC50 [2] | ED50 (Rattus norvegicus [3]) | ED50 [4]
CCOCCn1cc(C2CCN(CCOc3ccc(C(=O)O)cc3)CC2)c2ccccc21 |  |  | 3 µM |  | 
CCOCCn1cc(C2CCN(CCOc3cccc(F)c3C(=O)O)CC2)c2ccccc21 |  | 0.5 µM (antagonist) | 10 µM |  | 
CCOCCn1cc(C2CCN(CCOc3ccccc3C(=O)O)CC2)c2cc(F)ccc21 |  | 0.1 µM (antagonist) | 10 µM |  | 
COCCn1cc(C2CCN(Cc3ccc(OC)c(C(=O)O)c3)CC2)c2ccc(F)cc21 | 0.06 mg/kg |  | > 10 µM | 0.02 mg/kg (antagonist) | 4 mg/kg
COc1ccc(CN2CCC(c3cn(Cc4ccc(Cl)s4)c4cc(F)ccc34)CC2)cc1C(=O)O | 0.19 mg/kg |  | > 10 µM | 0.09 mg/kg (antagonist) | 5.5 mg/kg
C=CCn1cc(C2CCN(CCOc3ccccc3C(=O)O)CC2)c2ccccc21 | 3 mg/kg |  | > 10 µM |  | 
CCOCCn1cc(C2CCN(CCOc3ccccc3C(=O)O)CC2)c2ccc(F)cc21 |  | 0.076 µM (antagonist) | 10 µM |  | 
COCCn1cc(C2CCN(CCOc3ccccc3C(=O)O)CC2)c2ccccc21 | 1.1 mg/kg |  | > 10 µM |  | 
CCOCCn1cc(C2CCN(Cc3ccccc3OCC(=O)O)CC2)c2ccccc21 | > 3 mg/kg | 0.196 µM (antagonist) | > 10 µM |  | 
O=C(O)c1cccc(CN2CCC(c3cn(Cc4ccc(Cl)s4)c4ccccc34)CC2)c1 | > 3 mg/kg | 0.103 µM (antagonist) |  |  | 
CCOCCn1cc(C2CCN(Cc3cccc(C(=O)O)c3)CC2)c2ccccc21 | 0.011 mg/kg | 0.218 µM (antagonist) |  |  | 
O=C(O)c1ccccc1OCCN1CCC(c2cn(Cc3ccco3)c3ccccc23)CC1 | 3 mg/kg |  | > 10 µM |  | 
CCOCCn1cc(C2CCN(Cc3cc(C(=O)O)ccc3Br)CC2)c2ccccc21 | 3 mg/kg | 0.345 µM (antagonist) | > 10 µM |  | 
CCOCCn1cc(C2CCN(CCOc3cccc(C(=O)O)c3)CC2)c2ccccc21 |  |  | 2 µM |  | 
CCOCCn1cc(C2CCN(CCOc3ccc(C(C)=O)cc3C(=O)O)CC2)c2ccccc21 |  | 0.219 µM (antagonist) | > 10 µM |  | 
O=C(O)c1cccc(CN2CCC(c3cn(Cc4cccs4)c4ccccc34)CC2)c1 | 3 mg/kg |  | > 10 µM |  | 
CCOCCn1cc(C2CCN(CCOc3ccc(C)cc3C(=O)O)CC2)c2ccccc21 |  | 0.221 µM (antagonist) | 8.6 µM |  | 
O=C(O)c1ccccc1OCCN1CCC(c2cn(Cc3ccc(Cl)s3)c3cc(F)ccc23)CC1 | 1 mg/kg | 0.028 µM (antagonist) | > 10 µM |  | 
O=C(O)c1ccccc1OCCN1CCC(c2cn(Cc3cccs3)c3ccccc23)CC1 |  | 0.098 µM (antagonist) | 3.7 µM |  | 
O=C(O)c1ccccc1OCCN1CCC(c2cn(Cc3ccco3)c3cc(F)ccc23)CC1 | 0.32 mg/kg | 0.037 µM (antagonist) | > 10 µM | 2.2 mg/kg (antagonist) | 
